Holding throughout (format): functional
For assay [1], the system named is Oncopeltus fasciatus. As to the kind of experiment: Insecticidal activity against third-instar nymph stage of Oncopeltus fasciatus assessed as mortality at 20 ug/cm2 after 72 hr relative to control. The procedure, abridged:
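Nymphs were reared on sunflower seeds at 27 ± 1 °C, 50-60% RH and 16 h/8 h light/dark. Acute toxicity was scored as dead insects after 72 h of exposure. Controls received the same amount of acetone. Run in triplicate; values are means ± SE with significance at […].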

Assay [2] concerns Ceratitis capitata. As to the kind of experiment: Insecticidal activity against adult Ceratitis capitata assessed as fecundity reduction at 10 ug/fly measured every 2 days for 10 days relative to control. More on the design: scale not given: the % may be the effect or the level left. A digest of the protocol:
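Flies were anaesthetised on ice and dosed topically on the abdomen with 1 µL of acetone solution; controls received acetone alone. Eggs laid over 24 h were collected and counted every 2 days through the 10-day period. Female deaths were logged to give eggs/female/day, accumulated over 10 days. Six independent experiments, reported as means ± SE.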

For assay [3], the system named is Ceratitis capitata. Nature of the assay: Insecticidal activity against adult Ceratitis capitata assessed as mortality at 10 ug/fly measured every 24 hr for 10 days relative to control. The procedure, abridged: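 Adults 2-3 days old (5 males, 5 females per group) were anaesthetised on ice and dosed topically on the ventral abdomen with 1 µL of acetone dilution. Controls received 1 µL of acetone. Flies were held at 27 ± 1 °C, 50-60% RH and 16 h/8 h light/dark, with diet and water ad libitum. Mortality was scored every 24 h for 10 days. The assay was run on six occasions.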

Assay [4] concerns Oncopeltus fasciatus. As to the kind of experiment: Insecticidal activity against third-instar nymph stage of Oncopeltus fasciatus assessed as nymph survival to reach adult instar stage at 20 to 500 ug/cm2 after 72 hr relative to control. A digest of the protocol:
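Insects were colony-reared at 27 ± 1 °C, 50-60% RH and 16 h/8 h photoperiod. After 72 h of exposure, surviving nymphs were moved to a 500 cm3 glass flask and held under standard conditions to follow development to the adult stage. Acetone-treated controls were run in parallel.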

Assay [5] relates to Ceratitis capitata. Nature of the assay: Insecticidal activity against adult Ceratitis capitata assessed as eclosion rate at 10 ug/fly measured on 4 to 10 days relative to control.
In assay [6] the test system is Ceratitis capitata. As to the kind of experiment: Insecticidal activity against adult Ceratitis capitata assessed as fertility reduction at 10 ug/fly measured on 6 to 10 days relative to control. More on the design: scale not given: the % may be the effect or the level left. The procedure, abridged: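 Flies were dosed topically with 1 µL of acetone solution after ice anaesthesia; controls received acetone. On days 6 and 10 after treatment, 30 eggs per experiment were picked at random and placed on plates coated with 0.03% agar. Plates were kept at 27 ± 2 °C, 50-60% RH and 16 h/8 h light/dark, and emerged larvae were counted 5 days after collection.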

Broadly, the mortality is the share of the test organisms that died. Regarding `C=C(C)[C@H]1O[C@H]2CC[C@@]3(C)[C@@](O)(CC[C@H]4[C@@H]5OC(C)(C)[C@H]6C[C@@H]7C(=C)Cc8c(Cl)cc9[nH]c(c5c9c8[C@@]76O)[C@@]43C)[C@@]23O[C@H]3[C@H]1O` [PENITREM A], the mortality at 20 µg/cm2 in the assay with Oncopeltus fasciatus [1] amounted to 31.1%. In addition, the Activity with Ceratitis capitata [2] is 78.4%; with Ceratitis capitata [5], 0%; in the assay with Ceratitis capitata [6], 100%. Moreover, in the assay with Ceratitis capitata [3], the mortality is reported as 59.7%. For the same compound, the Survival in the assay with Oncopeltus fasciatus [4] turned out to be 0%.
For `C=C1Cc2ccc3[nH]c4c5c3c2[C@H]2[C@@H]1C[C@@H]2C(C)(C)O[C@H]5[C@@H]1CC[C@@]2(O)[C@@]35O[C@@H]3[C@@H](O)[C@@H](C(=C)C)O[C@H]5CC[C@]2(C)[C@@]41C` [PENITREM B], in the assay on Oncopeltus fasciatus [1], the mortality at 20 µg/cm2 stood at 6.6%. The Activity in the assay with Ceratitis capitata [2] was determined as 88%; in the assay with Ceratitis capitata [5], 0%; with Ceratitis capitata [6], 100%. In the assay with Ceratitis capitata [3], the mortality turned out to be 50%. In the assay on Oncopeltus fasciatus [4], the Survival is reported as 14.3%.
Take `C=C1Cc2c(Cl)cc3[nH]c4c5c3c2[C@H]2[C@@H]1C[C@@H]2C(C)(C)O[C@H]5[C@@H]1CC[C@@]2(O)C3=C[C@@H](O)[C@@H](C(=C)C)O[C@H]3CC[C@]2(C)[C@@]41C` [PENITREM C]: in the assay with Oncopeltus fasciatus [1], the mortality at 20 µg/cm2 was 24.4%. For the same compound, the Activity in the assay on Ceratitis capitata [2] is 94.9%; in the assay on Ceratitis capitata [5] it was 0%; in the assay on Ceratitis capitata [6], 100%. Moreover, in the assay with Ceratitis capitata [3], the mortality is on record as 73.3%. For the same compound, in the assay with Oncopeltus fasciatus [4], the Survival is given as 29.5%.
As for `C=C1Cc2ccc3[nH]c4c5c3c2[C@H]2[C@@H]1C[C@H]2C(C)(C)O[C@H]5[C@@H]1CC[C@@]2(O)C3=C[C@@H](O)[C@@H](C(=C)C)O[C@H]3CC[C@]2(C)[C@@]41C` [PENITREM D], the mortality at 20 µg/cm2 in the assay on Oncopeltus fasciatus [1] came out at 11.1%. Besides, the Activity in the assay with Ceratitis capitata [2] is 77.1%; in the assay with Ceratitis capitata [5], 42.8%; in the assay with Ceratitis capitata [6] it was 52.5%. Further, in the assay on Ceratitis capitata [3], the mortality was 41.7%. Also, the Survival with Oncopeltus fasciatus [4] amounted to 58.3%.
`C=C1Cc2c(Cl)cc3[nH]c4c5c3c2[C@H]2[C@@H]1C[C@@H]2C(C)(C)O[C@H]5[C@@H]1CC[C@@]2(O)[C@@]35O[C@@H]3[C@@H](O)[C@@H](C(=C)C)O[C@H]5CC[C@]2(C)[C@@]41C` [PENITREM F]: the mortality at 20 µg/cm2 with Oncopeltus fasciatus [1] came out at 20.3%. In addition, the Activity was 100% with Ceratitis capitata [2], 0% in the assay with Ceratitis capitata [5] and 100% in the assay with Ceratitis capitata [6]. Also, the mortality in the assay on Ceratitis capitata [3] is 66.6%. Besides, the Survival in the assay with Oncopeltus fasciatus [4] turned out to be 9.5%.
Regarding `C=C1Cc2ccc3[nH]c4c5c3c2[C@H]2[C@@H]1C[C@H]2C(C)(C)O[C@H]5[C@]1(O)CC[C@@]2(O)C3=C[C@@H](O)[C@@H](C(=C)C)O[C@H]3CC[C@]2(C)[C@@]41C` [PENITREM G], the mortality at 20 µg/cm2 in the assay on Oncopeltus fasciatus [1] came out at 0%. Further, the values for the Activity with Ceratitis capitata [2], with Ceratitis capitata [5] and in the assay with Ceratitis capitata [6] were 7.2%, 88.5% and 3.8%, respectively. Moreover, the mortality in the assay on Ceratitis capitata [3] was 0%. The Survival in the assay on Oncopeltus fasciatus [4] amounted to 100%.
